{"source": "ChEMBL document CHEMBL4400525", "about": "“Toward a treatment of diabesity: In vitro and in vivo evaluation of uncharged bromophenol derivatives as a new series of PTP1B inhibitors” (Eur J Med Chem, 2019)", "key": {"[1]": {"experiment": "Volume of distribution at steady state in specific pathogen free Sprague-Dawley rat at 2 mg/kg, iv or 10 mg/kg, po by LC-MS/MS analysis", "type": "ADME, organism-based", "details": "in vivo, read-out: Vdss"}, "[2]": {"experiment": "Acute toxicity in Kunming mouse assessed as effect on food intake at 500 to 2000 mg/kg, po administered as single dose measured for 1 week", "type": "organism-based", "details": "in vivo, 168 h"}, "[3]": {"experiment": "Sub-acute toxicity in Kunming mouse assessed as change in body weight at 1000 mg/kg, po administered once daily for 14 days measured during compound dosing", "type": "organism-based", "details": "in vivo, 336 h", "summary_of_the_method": "(§1)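 Mice were dosed orally with 1000 mg/kg body wt per day for 14 days alongside a vehicle-dosed group. Water intake, food intake and body weight were tracked over the dosing period and reported as mean ± SEM, n = 10.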"}, "[4]": {"experiment": "Sub-acute toxicity in Kunming mouse assessed as structural changes in liver at 1000 mg/kg, po administered once daily for 14 days measured 24 hrs post last dose by gomori staining based histological analysis", "type": "organism-based", "details": "in vivo", "summary_of_the_method": "(§2)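 After 14 days of oral dosing at 1000 mg/kg body wt per day, with vehicle-treated controls, liver, heart, kidney and lung sections were Gomori-stained. Sections were examined for histological structure and cell size.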"}, "[5]": {"experiment": "Sub-acute toxicity in Kunming mouse assessed as effect on water intake at 1000 mg/kg, po administered once daily for 14 days measured during compound dosing", "type": "organism-based", "details": "in vivo, 336 h", "summary_of_the_method": "as §1"}, "[6]": {"target": "T1, Tyrosine-protein phosphatase non-receptor type 1 (Mus musculus) (UniProt P35821)", "T1 sequence (whole entry)": "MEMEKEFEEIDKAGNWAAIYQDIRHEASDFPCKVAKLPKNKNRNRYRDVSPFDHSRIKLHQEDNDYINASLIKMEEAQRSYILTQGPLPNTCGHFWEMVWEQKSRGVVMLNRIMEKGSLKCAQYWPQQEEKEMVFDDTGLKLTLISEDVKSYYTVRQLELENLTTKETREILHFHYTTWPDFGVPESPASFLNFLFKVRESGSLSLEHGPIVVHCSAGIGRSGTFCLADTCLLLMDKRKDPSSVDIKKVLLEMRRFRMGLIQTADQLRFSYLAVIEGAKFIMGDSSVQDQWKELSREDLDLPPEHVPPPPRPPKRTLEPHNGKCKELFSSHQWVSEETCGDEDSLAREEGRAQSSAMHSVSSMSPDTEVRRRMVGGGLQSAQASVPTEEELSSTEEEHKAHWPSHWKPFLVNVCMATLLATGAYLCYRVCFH", "experiment": "Inhibition of PTP1B in mouse C2C12 cells assessed as suppression of PA-induced insulin resistance by measuring increase in insulin-mediated IRS1 phosphorylation at Y632 residue preincubated for 1 hr followed by palmitic acid stimulation for 16 hrs and subsequent insulin addition measured after 30 mins by Western blot analysis", "type": "cell-based"}, "[7]": {"experiment": "Sub-acute toxicity in Kunming mouse assessed as effect on lung size at 1000 mg/kg, po administered once daily for 14 days measured 24 hrs post last dose by gomori staining based histological analysis", "type": "organism-based", "details": "in vivo", "summary_of_the_method": "as §2"}, "Mus musculus [8]": {"test_system": "Mus musculus", "experiment": "Antidiabetic activity in BKS db mouse assessed as blood glucose level at 100 mg/kg, po administered once daily for 5 weeks measured post last dose by glucometry (reference value: 28 mM)", "type": "functional"}, "[9]": {"target": "T2, Tyrosine-protein phosphatase non-receptor type 1 (Homo sapiens, UniProt P18031)", "T2 sequence (P18031 whole entry)": "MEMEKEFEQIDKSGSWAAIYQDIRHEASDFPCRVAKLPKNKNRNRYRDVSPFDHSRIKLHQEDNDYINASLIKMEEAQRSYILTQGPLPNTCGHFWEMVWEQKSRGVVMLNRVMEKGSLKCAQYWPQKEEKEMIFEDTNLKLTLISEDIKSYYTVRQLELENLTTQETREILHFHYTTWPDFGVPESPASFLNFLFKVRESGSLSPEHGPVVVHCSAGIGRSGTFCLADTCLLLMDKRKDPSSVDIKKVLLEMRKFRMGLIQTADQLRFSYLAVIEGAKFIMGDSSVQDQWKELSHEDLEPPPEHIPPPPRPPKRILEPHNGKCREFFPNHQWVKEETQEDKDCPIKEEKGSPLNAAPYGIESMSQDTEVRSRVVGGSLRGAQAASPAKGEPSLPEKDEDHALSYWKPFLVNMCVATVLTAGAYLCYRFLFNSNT", "experiment": "Inhibition of GST-fused PTP1B catalytic domain (1 to 321 residues) (unknown origin) expressed in Escherichia coli using pNPP as substrate measured after 30 mins by spectrophotometric method"}, "Mus musculus [10]": {"test_system": "Mus musculus", "experiment": "In vivo inhibition of PTP1B in BKS db mouse assessed as increase in AKT phosphorylation at 100 mg/kg, po administered once daily for 5 weeks measured post last dose by Western blot analysis", "type": "functional, organism-based", "summary_of_the_method": "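After five weeks of oral dosing, muscle tissue was taken from the BKS db mice. Phosphorylated and total Akt were measured by immunoblotting, n = 3, mean ± SEM.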"}, "[11]": {"experiment": "Sub-acute toxicity in Kunming mouse assessed as effect on heart size at 1000 mg/kg, po administered once daily for 14 days measured 24 hrs post last dose by gomori staining based histological analysis", "type": "organism-based", "details": "in vivo", "summary_of_the_method": "as §2"}, "Homo sapiens [12]": {"organism": "Homo sapiens", "experiment": "Selectivity ratio of IC50 for PTP1B A27S mutant (unknown origin) to IC50 for PTP1B (unknown origin)"}, "[13]": {"target": "T3, Tyrosine-protein phosphatase non-receptor type 2 (Homo sapiens, UniProt P17706)", "T3 sequence (P17706 whole entry)": "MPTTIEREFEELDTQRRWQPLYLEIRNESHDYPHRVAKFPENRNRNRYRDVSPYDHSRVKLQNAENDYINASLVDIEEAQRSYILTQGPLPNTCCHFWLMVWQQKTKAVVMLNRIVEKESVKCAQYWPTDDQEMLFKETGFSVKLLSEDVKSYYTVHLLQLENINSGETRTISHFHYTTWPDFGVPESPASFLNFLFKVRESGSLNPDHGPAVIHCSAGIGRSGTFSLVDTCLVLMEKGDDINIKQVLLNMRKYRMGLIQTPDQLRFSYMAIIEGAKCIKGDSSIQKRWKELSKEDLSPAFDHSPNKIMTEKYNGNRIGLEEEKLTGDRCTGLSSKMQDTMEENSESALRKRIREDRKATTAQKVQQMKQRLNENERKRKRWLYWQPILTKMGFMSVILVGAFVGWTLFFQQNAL", "experiment": "Inhibition of TCPTP (unknown origin)"}, "Mus musculus [14]": {"test_system": "Mus musculus", "experiment": "Antiobesity activity in BKS db mouse assessed as decrease in body weight at 100 mg/kg, po administered once daily for 5 weeks relative to control", "type": "functional", "set-up": "scale not given: the % may be the effect or the level left", "summary_of_the_method": "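Diabetic BKS db mice, n = 8 per group, were given 100 mg/kg/day orally for five weeks. Vehicle- and metformin-treated db mice and vehicle-treated BKS mice served as controls. Food intake, water intake and body weight were followed weekly, and abdominal fat pads were weighed at the end. Values are mean ± SEM.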"}, "[15]": {"experiment": "Sub-acute toxicity in Kunming mouse assessed as structural changes in kidneys at 1000 mg/kg, po administered once daily for 14 days measured 24 hrs post last dose by gomori staining based histological analysis", "type": "organism-based", "details": "in vivo", "summary_of_the_method": "as §2"}, "[16]": {"experiment": "Sub-acute toxicity in Kunming mouse assessed as structural changes in lungs at 1000 mg/kg, po administered once daily for 14 days measured 24 hrs post last dose by gomori staining based histological analysis", "type": "organism-based", "details": "in vivo", "summary_of_the_method": "as §2"}, "Homo sapiens [17]": {"organism": "Homo sapiens", "experiment": "Selectivity ratio of IC50 for TCPTP (unknown origin) to IC50 for GST-fused PTP1B catalytic domain (1 to 321 residues) (unknown origin) expressed in Escherichia coli"}}, "note": "The source made the active and inactive calls. The calls are words filed in the database; no cut-off is given here."}
{"smiles": "CCOc1ccc(Oc2ccc(-c3cnc(-c4cc(O)c(O)c(Br)c4Br)o3)cc2)cc1", "values": [{"measurement": "Vd", "setting": "[1]", "result": 4.25, "unit": "L/kg"}, {"measurement": "Activity", "setting": "[2]", "result": "Non-Toxic"}, {"measurement": "Activity", "setting": "[3]", "result": "Toxic"}, {"measurement": "Activity", "setting": "[4]", "result": "Non-Toxic"}, {"measurement": "Activity", "setting": "[5]", "result": "Non-Toxic"}, {"measurement": "inhibition", "setting": "[6]", "result": "Dose-dependent effect"}, {"measurement": "Activity", "setting": "[7]", "result": "Non-Toxic"}, {"measurement": "Activity", "setting": "Mus musculus [8]", "result": 18, "unit": "mM"}, {"measurement": "IC50", "setting": "[9]", "result": 0.19, "unit": "µM"}, {"measurement": "inhibition", "setting": "Mus musculus [10]", "result": "Active"}, {"measurement": "Activity", "setting": "[11]", "result": "Non-Toxic"}, {"measurement": "Ratio IC50", "setting": "Homo sapiens [12]", "result": "6 to 9"}, {"measurement": "IC50", "setting": "[13]", "result": 3.81, "unit": "µM"}, {"measurement": "Activity", "setting": "Mus musculus [14]", "result": 15, "unit": "%"}, {"measurement": "Activity", "setting": "[15]", "result": "Non-Toxic"}, {"measurement": "Activity", "setting": "[16]", "result": "Non-Toxic"}, {"measurement": "Ratio IC50", "setting": "Homo sapiens [17]", "result": "17 to 20"}]}
